Reference: ChEMBL document CHEMBL1157556, “Synthesis and biological screening of a combinatorial library of beta-chlorovinyl chalcones as anticancer, anti-inflammatory and antimicrobial agents” (Bioorg Med Chem, 2010)
Values after ≈ are worked out from the molar mass of the structure shown.

How the values were obtained:
[1] = test system: HCT-116; experiment: Anticancer activity against human HCT116 cells at 10 uM after 48 hrs by propidium iodide fluorescence assay; format: functional
In short: (§1)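 Propidium iodide DNA-fluorescence assay. Seeding 3000–7500 cells/well, 24 h recovery at 37 °C in 5% CO₂. Compounds in 0.1% DMSO added to triplicate wells at 10 µM. Flavopiridol 700 nM and gemcitabine 500 nM as reference inhibitors. Plates frozen at −80 °C for 24 h, thawed to room temperature, fluorescence read at excitation 530 nm and emission 620 nm. Percent cytotoxicity calculated.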

[2] = test system: Calu-1; experiment: Anticancer activity against human Calu1 cells at 10 uM after 48 hrs by propidium iodide fluorescence assay; format: functional; in short: as §1
[3] = test system: Staphylococcus aureus; experiment: Antibacterial activity against Staphylococcus aureus MTCC 96 after 24 hrs; format: functional; conditions: MTCC 96, 24 h
In short: (§2)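 Agar well diffusion on Mueller Hinton agar seeded with 0.1 mL of a 10⁵ cfu/mL suspension in 0.85% saline. Compounds dissolved in DMSO, final concentrations 25–250 µg/mL, 0.1 mL loaded per 6 mm well. DMSO (1%) control; tetracycline (10 µg/mL) reference. Duplicate plates incubated 24 h at 37 °C. Inhibition zone read in mm. MIC taken as lowest concentration giving complete growth inhibition.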

[4] = test system: PANC-1; experiment: Anticancer activity against human PANC1 cells at 10 uM after 48 hrs by propidium iodide fluorescence assay; format: functional; in short: as §1
[5] = test system: Aspergillus niger; experiment: Antifungal activity against Aspergillus niger MTCC 1781 at 100 ug/ml after 48 hrs agar diffusion method; format: functional; conditions: MTCC 1781, 48 h, read-out: IZ
In short: (§3)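 Fungal spore suspensions in sterile distilled water adjusted to 10⁶ cfu/mL; 0.1 mL spread on Sabouraud dextrose agar. Wells of 6 mm filled with 0.1 mL compound dilution in DMSO. DMSO (1%) control; nystatin (30 µg/mL) reference. Duplicate plates incubated at 28 °C for 48 h. Activity read as inhibition zone diameter in mm.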

[6] = test system: THP-1; experiment: Cytotoxicity against human THP1 cells assessed as CCK8 release at 10 uM after 24 hrs by ELISA; format: cell-based; conditions: thp-1, 24 h
In short: (§4)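 Same THP-1 cytokine-assay cells, with compounds in 0.5% DMSO and LPS stimulation, were scored in parallel for cytotoxicity by CCK-8.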

[7] = test system: NCI-H460; experiment: Anticancer activity against human H460 cells at 10 uM after 48 hrs by propidium iodide fluorescence assay; format: functional; in short: as §1
[8] = test system: THP-1; experiment: Antiinflammatory activity in human THP1 cells assessed as inhibition of LPS-induced TNFalpha release at 10 uM after 24 hrs by ELISA; format: functional; conditions: THP-1, 24 h
In short: (§5)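 THP-1 cells grown in RPMI 1640 with 10% FBS, penicillin and streptomycin, then PMA-differentiated. Compounds in 0.5% DMSO preincubated 30 min at 37 °C before LPS (E. coli 0127:B8) stimulation. TNF-α and IL-6 release measured by kit per the manufacturer (BD Biosciences). Percent inhibition calculated relative to control. Dexamethasone 1 µM as reference.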

[9] = test system: Escherichia coli; experiment: Antibacterial activity against Escherichia coli MTCC 1650 after 24 hrs; format: functional; conditions: MTCC 1650, 24 h; in short: as §2
[10] = test system: Bacillus subtilis; experiment: Antibacterial activity against Bacillus subtilis MTCC 1789 after 24 hrs; format: functional; conditions: MTCC 1789, 24 h; in short: as §2
[11] = test system: Trichoderma viride; experiment: Antifungal activity against Trichoderma viride MTCC 167 at 100 ug/ml after 48 hrs agar diffusion method; format: functional; conditions: MTCC 167, 48 h, read-out: IZ; in short: as §3
[12] = test system: Bacillus subtilis; experiment: Antibacterial activity against Bacillus subtilis MTCC 1789 at 50 ug/ml after 24 hrs agar diffusion method; format: functional; conditions: MTCC 1789, 24 h, read-out: IZ; in short: as §2
[13] = test system: Penicillium chrysogenum; experiment: Antifungal activity against Penicillium chrysogenum MTCC 1996 at 100 ug/ml after 48 hrs agar diffusion method; format: functional; conditions: MTCC 1996, 48 h, read-out: IZ; in short: as §3
[14] = test system: Staphylococcus aureus; experiment: Antibacterial activity against Staphylococcus aureus MTCC 96 at 50 ug/ml after 24 hrs agar diffusion method; format: functional; conditions: MTCC 96, 24 h, read-out: IZ; in short: as §2
[15] = test system: ACHN; experiment: Anticancer activity against human ACHN cells at 10 uM after 48 hrs by propidium iodide fluorescence assay; format: functional; in short: as §1
[16] = test system: Klebsiella pneumoniae; experiment: Antibacterial activity against Klebsiella pneumoniae NCIM 2957 at 50 ug/ml after 24 hrs agar diffusion method; format: functional; conditions: NCIM 2957, 24 h, read-out: IZ; in short: as §2
[17] = test system: Proteus vulgaris; experiment: Antibacterial activity against Proteus vulgaris MTCC 1771 at 50 ug/ml after 24 hrs agar diffusion method; format: functional; conditions: MTCC 1771, 24 h, read-out: IZ; in short: as §2
[18] = test system: THP-1; experiment: Antiinflammatory activity in human THP1 cells assessed as inhibition of LPS-induced IL6 release at 10 uM after 24 hrs by ELISA; format: functional; conditions: THP-1, 24 h; in short: as §5
[19] = test system: Candida albicans; experiment: Antifungal activity against Candida albicans MTCC 227 at 100 ug/ml after 48 hrs agar diffusion method; format: functional; conditions: MTCC 227, 48 h, read-out: IZ; in short: as §3
[20] = test system: Escherichia coli; experiment: Antibacterial activity against Escherichia coli MTCC 1650 at 50 ug/ml after 24 hrs agar diffusion method; format: functional; conditions: MTCC 1650, 24 h, read-out: IZ; in short: as §2
[21] = test system: Proteus vulgaris; experiment: Antibacterial activity against Proteus vulgaris MTCC 1771 after 24 hrs; format: functional; conditions: MTCC 1771, 24 h; in short: as §2
[22] = test system: Klebsiella pneumoniae; experiment: Antibacterial activity against Klebsiella pneumoniae NCIM 2957 after 24 hrs; format: functional; conditions: NCIM 2957, 24 h; in short: as §2
[23] = test system: Aspergillus flavus; experiment: Antifungal activity against Aspergillus flavus MTCC 2501 at 100 ug/ml after 48 hrs agar diffusion method; format: functional; conditions: MTCC 2501, 48 h, read-out: IZ; in short: as §3
[24] = test system: Calu-1; experiment: Anticancer activity against human Calu1 cells at 500 nM after 48 hrs by propidium iodide fluorescence assay; format: functional; in short: as §1
[25] = test system: PANC-1; experiment: Anticancer activity against human PANC1 cells at 500 nM after 48 hrs by propidium iodide fluorescence assay; format: functional; in short: as §1
[26] = test system: ACHN; experiment: Anticancer activity against human ACHN cells at 500 nM after 48 hrs by propidium iodide fluorescence assay; format: functional; in short: as §1
[27] = test system: NCI-H460; experiment: Anticancer activity against human H460 cells at 500 nM after 48 hrs by propidium iodide fluorescence assay; format: functional; in short: as §1
[28] = test system: HCT-116; experiment: Anticancer activity against human HCT116 cells at 500 nM after 48 hrs by propidium iodide fluorescence assay; format: functional; in short: as §1
[29] = test system: THP-1; experiment: Antiinflammatory activity in human THP1 cells assessed as inhibition of LPS-induced IL6 release at 1 uM after 24 hrs by ELISA; format: functional; conditions: THP-1, 24 h; in short: as §5
[30] = test system: THP-1; experiment: Antiinflammatory activity in human THP1 cells assessed as inhibition of LPS-induced TNFalpha release at 1 uM after 24 hrs by ELISA; format: functional; conditions: THP-1, 24 h; in short: as §5
[31] = test system: THP-1; experiment: Cytotoxicity against human THP1 cells assessed as CCK8 release at 1 uM after 24 hrs by ELISA; format: cell-based; conditions: thp-1, 24 h; in short: as §4
[32] = test system: Calu-1; experiment: Anticancer activity against human Calu1 cells at 700 nM after 48 hrs by propidium iodide fluorescence assay; format: functional; in short: as §1
[33] = test system: PANC-1; experiment: Anticancer activity against human PANC1 cells at 700 nM after 48 hrs by propidium iodide fluorescence assay; format: functional; in short: as §1
[34] = test system: NCI-H460; experiment: Anticancer activity against human H460 cells at 700 nM after 48 hrs by propidium iodide fluorescence assay; format: functional; in short: as §1
[35] = test system: ACHN; experiment: Anticancer activity against human ACHN cells at 700 nM after 48 hrs by propidium iodide fluorescence assay; format: functional; in short: as §1
[36] = test system: HCT-116; experiment: Anticancer activity against human HCT116 cells at 700 nM after 48 hrs by propidium iodide fluorescence assay; format: functional; in short: as §1

SMILES | Activity [1] | Activity [2] | MIC [3] | Activity [4] | zone of inhibition at 100 µg/mL [5] | Activity [6] | Activity [7] | inhibition at 10 µM [8] | MIC [9] | MIC [10] | zone of inhibition at 100 µg/mL [11] | zone of inhibition at 50 µg/mL [12] | zone of inhibition at 100 µg/mL [13] | zone of inhibition at 50 µg/mL [14] | Activity [15] | zone of inhibition at 50 µg/mL [16] | zone of inhibition at 50 µg/mL [17] | inhibition at 10 µM [18] | zone of inhibition at 100 µg/mL [19] | zone of inhibition at 50 µg/mL [20] | also measured
COc1ccc(C(=O)/C=C/C=C(\Cl)c2cccc(Cl)c2)c(OC)c1 | 37% | 40% | 50 µg/mL (≈ 138 µM) | 32% | 14 mm | 0% | 31% | 0% | 50 µg/mL (≈ 138 µM) | 50 µg/mL (≈ 138 µM) | 13 mm | 18 mm | 10 mm | 16 mm | 32% | 16 mm | 13 mm | 7% | 10 mm | 12 mm | MIC [21]: 50 µg/mL (≈ 138 µM); MIC [22]: 50 µg/mL (≈ 138 µM); zone of inhibition at 100 µg/mL [23]: 15 mm
Nc1ccn([C@@H]2O[C@H](CO)[C@@H](O)C2(F)F)c(=O)n1 [GEMCITABINE] | – | – | – | – | – | – | – | – | – | – | – | – | – | – | – | – | – | – | – | – | Activity [24]: 70%; Activity [25]: 71%; Activity [26]: 70%; Activity [27]: 68%; Activity [28]: 76%
C[C@@H]1C[C@H]2[C@@H]3CCC4=CC(=O)C=C[C@]4(C)[C@@]3(F)[C@@H](O)C[C@]2(C)[C@@]1(O)C(=O)CO [DEXAMETHASONE] | – | – | – | – | – | – | – | – | – | – | – | – | – | – | – | – | – | – | – | – | inhibition at 1 µM [29]: 84%; inhibition at 1 µM [30]: 73%; Activity [31]: 0%
COc1ccc(C(=O)/C=C/C=C(\Cl)c2ccc(F)cc2)cc1 | 0% | 0% | 50 µg/mL (≈ 158 µM) | 1% | 8 mm | 2% | 14% | 0% | 50 µg/mL (≈ 158 µM) | 50 µg/mL (≈ 158 µM) | 14 mm | 15 mm | 15 mm | 16 mm | 17% | 15 mm | 16 mm | 6% | 8 mm | 11 mm | MIC [21]: 50 µg/mL (≈ 158 µM); MIC [22]: 50 µg/mL (≈ 158 µM); zone of inhibition at 100 µg/mL [23]: 15 mm
CN1CC[C@H](c2c(O)cc(O)c3c(=O)cc(-c4ccccc4Cl)oc23)[C@H](O)C1 [ALVOCIDIB] | – | – | – | – | – | – | – | – | – | – | – | – | – | – | – | – | – | – | – | – | Activity [32]: 68%; Activity [33]: 75%; Activity [34]: 84%; Activity [35]: 68%; Activity [36]: 71%
